System: Fibroblast
Assay: Multiplex assay against human fibroblast
Format: toxicity, cell-based
Method in brief: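 Live cells were stained at seeding with Hoechst33342, BioTracker Green Microtubule Cytoskeleton Dye, MitoTracker Red and Annexin V Alexa Fluor 680. Following compound addition, they were imaged on a CQ1 microscope at 37°C and 5% CO2 and gated by CellPathfinder machine learning into Hoechst high-intensity objects or normal cells, with normal cells split into healthy, pyknosed or fragmented nuclei and pyknosed cells into mitotic or apoptotic. Tubulin, mitochondrial-mass and membrane-permeability phenotypes are per cents of healthy-nucleus cells.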

[1] = 12 h, 1 µM, compound concentration 1 uM, replicate 1
[2] = 12 h, 1 µM, compound concentration 1 uM, replicate 2
[3] = 12 h, 10 µM, compound concentration 10 uM, replicate 1
[4] = 12 h, 10 µM, compound concentration 10 uM, replicate 2
[5] = 24 h, 1 µM, compound concentration 1 uM, replicate 1
[6] = 24 h, 1 µM, compound concentration 1 uM, replicate 2
[7] = 24 h, 10 µM, compound concentration 10 uM, replicate 1
[8] = 24 h, 10 µM, compound concentration 10 uM, replicate 2
[9] = 48 h, 1 µM, compound concentration 1 uM, replicate 1
[10] = 48 h, 1 µM, compound concentration 1 uM, replicate 2
[11] = 48 h, 10 µM, compound concentration 10 uM, replicate 1
[12] = 48 h, 10 µM, compound concentration 10 uM, replicate 2

Cc1c(P(=S)(c2ccccc2)c2ccccc2)n2ccccc2[n+]1C/C=C/c1ccccc1.[Br-]
Population Apoptotic (%) [1]: 63%
Population Fragmented Nuclei (%) [1]: 26%
Population Healthy Nuclei (%) [1]: 43%
Population Hoechst High Intensity Objects (%) [1]: 7%
Population Membrane Permeable-Phenotype (%) [1]: 7%
Population Mitochondria Different-Phenotype (%) [1]: 28%
Population Mitotic Cells (%) [1]: 36%
Population Normal (%) [1]: 92%
Population Pyknosed Nuclei (%) [1]: 30%
Population Tubulin-Different-Phenotype (%) [1]: 60%
Total Cell Count [1]: 177
Population Apoptotic (%) [2]: 75%
Population Fragmented Nuclei (%) [2]: 50%
Population Healthy Nuclei (%) [2]: 45%
Population Hoechst High Intensity Objects (%) [2]: 22%
Population Membrane Permeable-Phenotype (%) [2]: 10%
Population Mitochondria Different-Phenotype (%) [2]: 50%
Population Mitotic Cells (%) [2]: 25%
Population Normal (%) [2]: 77%
Population Pyknosed Nuclei (%) [2]: 4%
Population Tubulin-Different-Phenotype (%) [2]: 31%
Total Cell Count [2]: 93
Population Apoptotic (%) [3]: 73%
Population Fragmented Nuclei (%) [3]: 23%
Population Healthy Nuclei (%) [3]: 14%
Population Hoechst High Intensity Objects (%) [3]: 14%
Population Membrane Permeable-Phenotype (%) [3]: 5%
Population Mitochondria Different-Phenotype (%) [3]: 64%
Population Mitotic Cells (%) [3]: 26%
Population Normal (%) [3]: 85%
Population Pyknosed Nuclei (%) [3]: 62%
Population Tubulin-Different-Phenotype (%) [3]: 88%
Total Cell Count [3]: 137
Population Apoptotic (%) [4]: 94%
Population Fragmented Nuclei (%) [4]: 21%
Population Healthy Nuclei (%) [4]: 10%
Population Hoechst High Intensity Objects (%) [4]: 8%
Population Membrane Permeable-Phenotype (%) [4]: 83%
Population Mitochondria Different-Phenotype (%) [4]: 83%
Population Mitotic Cells (%) [4]: 5%
Population Normal (%) [4]: 91%
Population Pyknosed Nuclei (%) [4]: 68%
Population Tubulin-Different-Phenotype (%) [4]: 83%
Total Cell Count [4]: 108
Population Apoptotic (%) [5]: 70%
Population Fragmented Nuclei (%) [5]: 22%
Population Healthy Nuclei (%) [5]: 58%
Population Hoechst High Intensity Objects (%) [5]: 9%
Population Membrane Permeable-Phenotype (%) [5]: 5%
Population Mitochondria Different-Phenotype (%) [5]: 40%
Population Mitotic Cells (%) [5]: 29%
Population Normal (%) [5]: 90%
Population Pyknosed Nuclei (%) [5]: 19%
Population Tubulin-Different-Phenotype (%) [5]: 59%
Total Cell Count [5]: 181
Population Apoptotic (%) [6]: 75%
Population Fragmented Nuclei (%) [6]: 55%
Population Healthy Nuclei (%) [6]: 40%
Population Hoechst High Intensity Objects (%) [6]: 33%
Population Membrane Permeable-Phenotype (%) [6]: 9%
Population Mitochondria Different-Phenotype (%) [6]: 31%
Population Mitotic Cells (%) [6]: 25%
Population Normal (%) [6]: 66%
Population Pyknosed Nuclei (%) [6]: 3%
Population Tubulin-Different-Phenotype (%) [6]: 15%
Total Cell Count [6]: 124
Population Apoptotic (%) [7]: 85%
Population Fragmented Nuclei (%) [7]: 17%
Population Healthy Nuclei (%) [7]: 10%
Population Hoechst High Intensity Objects (%) [7]: 18%
Population Membrane Permeable-Phenotype (%) [7]: 8%
Population Mitochondria Different-Phenotype (%) [7]: 83%
Population Mitotic Cells (%) [7]: 14%
Population Normal (%) [7]: 81%
Population Pyknosed Nuclei (%) [7]: 71%
Population Tubulin-Different-Phenotype (%) [7]: 75%
Total Cell Count [7]: 138
Population Apoptotic (%) [8]: 100%
Population Fragmented Nuclei (%) [8]: 23%
Population Healthy Nuclei (%) [8]: 38%
Population Hoechst High Intensity Objects (%) [8]: 26%
Population Membrane Permeable-Phenotype (%) [8]: 81%
Population Mitochondria Different-Phenotype (%) [8]: 81%
Population Mitotic Cells (%) [8]: 0%
Population Normal (%) [8]: 73%
Population Pyknosed Nuclei (%) [8]: 38%
Population Tubulin-Different-Phenotype (%) [8]: 81%
Total Cell Count [8]: 163
Population Apoptotic (%) [9]: 60%
Population Fragmented Nuclei (%) [9]: 33%
Population Healthy Nuclei (%) [9]: 54%
Population Hoechst High Intensity Objects (%) [9]: 12%
Population Membrane Permeable-Phenotype (%) [9]: 6%
Population Mitochondria Different-Phenotype (%) [9]: 42%
Population Mitotic Cells (%) [9]: 40%
Population Normal (%) [9]: 87%
Population Pyknosed Nuclei (%) [9]: 11%
Population Tubulin-Different-Phenotype (%) [9]: 64%
Total Cell Count [9]: 191
Population Apoptotic (%) [10]: 100%
Population Fragmented Nuclei (%) [10]: 29%
Population Healthy Nuclei (%) [10]: 70%
Population Hoechst High Intensity Objects (%) [10]: 10%
Population Membrane Permeable-Phenotype (%) [10]: 2%
Population Mitochondria Different-Phenotype (%) [10]: 48%
Population Mitotic Cells (%) [10]: 0%
Population Normal (%) [10]: 89%
Population Pyknosed Nuclei (%) [10]: 0%
Population Tubulin-Different-Phenotype (%) [10]: 72%
Total Cell Count [10]: 123
Population Apoptotic (%) [11]: 92%
Population Fragmented Nuclei (%) [11]: 36%
Population Healthy Nuclei (%) [11]: 21%
Population Membrane Permeable-Phenotype (%) [11]: 0%
Population Mitochondria Different-Phenotype (%) [11]: 85%
Population Mitotic Cells (%) [11]: 7%
Population Pyknosed Nuclei (%) [11]: 42%
Population Tubulin-Different-Phenotype (%) [11]: 95%
Total Cell Count [11]: 141
Population Apoptotic (%) [12]: 84%
Population Fragmented Nuclei (%) [12]: 52%
Population Healthy Nuclei (%) [12]: 18%
Population Hoechst High Intensity Objects (%) [12]: 32%
Population Membrane Permeable-Phenotype (%) [12]: 25%
Population Mitochondria Different-Phenotype (%) [12]: 75%
Population Mitotic Cells (%) [12]: 15%
Population Normal (%) [12]: 67%
Population Pyknosed Nuclei (%) [12]: 29%
Population Tubulin-Different-Phenotype (%) [12]: 100%
Total Cell Count [12]: 65

— ChEMBL document CHEMBL4689842, “EUbOPEN Chemogenomics Library wave 1” (2021)
